The results in this text go back to PMC4871731 (Nature chemical biology, 2016).

Peptide text beside a SMILES is read from it. * marks the point of attachment. Cbz = O=C(OCc1ccccc1)*

In assay [1] the target is T1, human CLRN1^N48K (Homo sapiens, UniProt P58418, N48K).
T1 sequence (P58418 1-232 N48K): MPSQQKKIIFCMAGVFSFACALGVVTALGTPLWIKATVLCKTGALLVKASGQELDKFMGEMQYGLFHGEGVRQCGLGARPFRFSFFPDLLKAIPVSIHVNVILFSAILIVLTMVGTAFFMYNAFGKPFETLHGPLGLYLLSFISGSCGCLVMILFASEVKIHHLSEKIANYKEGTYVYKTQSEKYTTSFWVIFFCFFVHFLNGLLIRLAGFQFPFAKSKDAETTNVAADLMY
The experiment in a line: Effect of HSP90 inhibition on CLRN1N48K expression. Conditions: D6 cells, 17-AAG 20 µM applied alone. The format is cell-based. An outline of the steps: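 D6 cells were treated for 24 h with 20 µM 17-AAG, test compound (2.90 µM), 50 nM bortezomib, or DMSO vehicle. In one arm, cells were pre-incubated 6 h with 17-AAG before test compound was added for 24 h. Cells were then harvested for CLRN1N48K immunoblotting.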

In assay [2] the target is T1, human CLRN1^N48K. Put plainly: Combined treatment with cycloheximide and washout. The format is cell-based. Conditions: for levels of CLRN1^N48K after 6 h treatment (T0): D6 cells, vs DMSO, bortezomib 50 nM, MG132 50 µM, O03 16.8 µM. The method, boiled down: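 D6 cells at 70% confluency were treated 6 h with bortezomib (50 nM), MG132 (50 µM) or test compound (16.8 µM); […]. Cells were then cultured 6 h more in 100 µM cycloheximide with or without the same agent. In the washout arm, compound-pretreated cells were washed and held 6 h in cycloheximide without compound. Read-out was CLRN1N48K by immunoblot.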

Assay [3] deals with T1, human CLRN1^N48K. Put plainly: Automated HTS, D6 cell-based immunofluorescence assay. Particulars: D6 cell line, 25 nM. The method, boiled down:
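Primary screen of about 50,000 library compounds. Cells were fixed in 4% formaldehyde for 20 min, washed with PBST and stained with anti-HA for 90 min at room temperature. Fluorescence intensity per cell area came from six images per well and was normalised per plate to bortezomib and untreated controls to give percent activity.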

The subject of assay [4] is human CLRN1^N48K-Venus. Put plainly: Dual color. The assay is classed as cell-based. Conditions: 16.8 µM test compound or 50 nM bortezomib, 24 h, vs no treatment. An outline of the steps:
(§1)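 Cell line stably co-expressing CLRN1N48K-Venus-1D4 and DsRed-Express-DR, grown to 70% confluency. Treatment was 16.8 µM test compound in triplicate for 24 h, with 50 nM bortezomib as positive and DMSO as negative control. Cells were fixed in 4% formaldehyde, washed with PBS and imaged by inverted fluorescence microscopy. Venus and DsRed intensities were quantified in 15 equal-sized cell-containing regions per well, three wells per treatment.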

The test system of assay [5] is CLRN1 mRNA. The experiment in a line: Reverse transcription and quantitative PCR in D6 cells. The assay is classed as cell-based, human. Conditions: 24 h, O03 16.8 µM, bortezomib 50 nM. An outline of the steps:
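D6 cells at 70% confluency were treated in triplicate for 24 h with 50 nM bortezomib, 16.8 µM test compound, or 0.25% DMSO. Total RNA was isolated with TRIzol. 5 µg RNA was DNase I-treated and reverse-transcribed with M-MLV using a mix of dT12, dT15 and dT18 primers (10 µM each), followed by quantitative PCR.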

Assay [6] concerns the target T1, human CLRN1^N48K. Put plainly: Immunoblotting of CLRN1N48K in D6 cells. The assay is classed as cell-based. Particulars: 24 h, O03 16.8 µM, B03 16.8 and 1.68 µM, bortezomib 50 nM. The method, boiled down:
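D6 cells at 70% confluency were treated for 24 h with bortezomib (50 nM) or test compounds at 16.8 µM (one also at 1.68 µM), with DMSO at 0.25% (v/v) final. Lysates were then immunoblotted for CLRN1N48K.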
On the technique in general: Immunoblotting shows a protein as a band on a membrane.

In assay [7] the test system is DsRed-Express-DR (reporter for proteasome-mediated protein degradation). Put plainly: Dual color. The assay is classed as cell-based. Conditions: 16.8 µM test compound or 50 nM bortezomib, 24 h, vs no treatment. The method, boiled down:
as §1

Turning to `C=CCNC1=C2C[C@@H](C)C[C@H](OC)[C@H](O)[C@@H](C)/C=C(\C)[C@H](OC(N)=O)[C@@H](OC)/C=C\C=C(/C)C(=O)NC(=CC1=O)C2=O` [17-AAG, 17-N-allylamino-17-demethoxygeldanamycin], the “amount of CLRN1^N48K” value in assay [1] is given as “did not alter the amount of CLRN1^N48K”.
Take `C[C@@H]1C[C@@H]([C@H](O)CC2CC(=O)NC(=O)C2)C(=O)[C@@H](C)C1` [cycloheximide]: the “synthesis of CLRN1^N48K” value in assay [2] (100 µM cycloheximide) is “confirmed to inhibit the synthesis of CLRN1^N48K”.
For `CC(C)C[C@H](NC(=O)[C@H](Cc1ccccc1)NC(=O)c1cnccn1)B(O)O` [bortezomib], the “amount of CLRN1^N48K” value in assay [3] is reported as “increased amount”. In addition, the Venus fluorescence entry in assay [4] was “increased both Venus and DsRed”. In assay [2] (6 h compound, washout, then 6 h with cycloheximide without compound), the “stability of CLRN1^N48K after washout” value was “effective in stabilizing and protecting CLRN1^N48K from degradation”. In addition, in assay [2], the “levels of CLRN1^N48K after 6 h treatment (T0)” value is “increased levels of CLRN1^N48K”. For the same compound, the “CLRN1^N48K mRNA level” value in assay [5] is reported as “not affected”. The “CLRN1^N48K level by immunoblotting” value in assay [6] is on record as “increased dramatically”. In addition, the DsRed fluorescence result in assay [7] is “increased both Venus and DsRed”.
With `CC(C)C[C@@H](C=O)NC(=O)[C@H](CC(C)C)NC(=O)[C@H](CC(C)C)NC(=O)OCc1ccccc1` [MG132] (Cbz-Leu-Leu-Leu-aldehyde), the “levels of CLRN1^N48K after 6 h treatment (T0)” value in assay [2] is given as “increased levels of CLRN1^N48K”.
